Rows were chosen to be rich in hits. Some 1.8% of all compounds tested hit in one or more screens of this group.
mABHD4 FP: ABHD4 inhibitors, primary screen, biochemical, fluorescence polarization, mouse. (Lyso)-N-acylphosphatidylethanolamine lipase (Mus musculus), Q8VD66. purified mABHD4, FP-Rh probe fluorescence polarization. inhibition, % at 8.92 µM. 370,000 tested, 0.54% active. AID 720543, 2013;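 active means inhibition exceeding the mean over every tested compound plus 3 SD, cut at about 30% in these data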
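Assay system: mouse ABHD4 enzyme, wild type / Also added: fluorescent activity-based probe FP-Rh / Doses: single nominal dose of 8.92 µM, 0.89% DMSO final / Timing: 45 min compound pre-incubation plus 60 min probe step, 25 °C / Signal: FP readout, ex 525 nm / em 598 nm / Control set: S159A mutant/DMSO as 100%, compound-well median as 0%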
TCR-CD3 inh: inhibitors of human TCR-CD3 interaction, primary screen, biochemical, fluorescence, TAMRA-labeled TCR probe. T-cell receptor (TCR). inhibition, % at 9.4 µM. 360,000 tested, 0.37% active. AID 651800, 2012; in the data active means inhibition above about 19%;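 further: recombinant mutant TCR 2C K166C tagged with TAMRA read by polarization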
PME-1 primary: PME-1 inhibitors via competitive probe labeling, primary screen, biochemical, fluorescence polarization, FP-Rh probe, HTS; Protein phosphatase methylesterase 1 (Homo sapiens), Q9Y570; recombinant PME-1; inhibition, % at 5.9 µM; 320,000 tested, 0.53% active;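 active means inhibition above the campaign mean of all compounds plus 3 SD, cut at about 26% in these data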;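 further: competitive labeling of PME-1 active site by serine hydrolase directed probe; inhibitors block probe labeling so polarization falls and inhibition rises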
Target sequence (Q9Y570 whole entry, looked up): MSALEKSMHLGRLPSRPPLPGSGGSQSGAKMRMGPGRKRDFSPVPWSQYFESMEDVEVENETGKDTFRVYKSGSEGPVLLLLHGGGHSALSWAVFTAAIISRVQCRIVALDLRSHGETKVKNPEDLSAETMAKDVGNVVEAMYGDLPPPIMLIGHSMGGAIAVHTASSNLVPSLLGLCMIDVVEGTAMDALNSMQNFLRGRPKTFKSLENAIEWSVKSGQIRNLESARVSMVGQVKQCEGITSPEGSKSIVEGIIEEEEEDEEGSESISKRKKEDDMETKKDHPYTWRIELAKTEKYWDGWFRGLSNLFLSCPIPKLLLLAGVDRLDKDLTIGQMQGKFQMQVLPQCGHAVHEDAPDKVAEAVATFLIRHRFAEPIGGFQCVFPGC
HTRA1 inh: HTRA1 serine protease inhibitors, primary screen, biochemical, fluorescence polarization, HTS | recombinant HTRA1, FP-rhodamine activity-based probe | inhibition, % at 5.96 µM | Q92743 | 340,000 tested, 0.5% active; in the data active means inhibition above about 36%
SIAE primary: human SIAE inhibitors, primary screen, biochemical, fluorescence polarization, FP-Rh probe, 1536-well HTS; inhibition, % at 9.66 µM; SIAE FP-Rh probe binding; 370,000 tested, 0.69% active;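 active means inhibition above a cutoff: mean of compounds within the control limits plus 3 SD of those, cut at about 17% in these data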
Fam108B counter: mouse Fam108B serine hydrolase inhibitors, primary screen, counter-screen for RBBP9 inhibitor project, biochemical, fluorescence polarization; recombinant Fam108B, FP-Rh probe fluorescence polarization; inhibition, % at 9.51 µM; 300,000 tested, 0.33% active;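 active means inhibition above the screen mean inhibition plus 3 SD, computed separately per campaign, cut at about 18% in these data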;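 further: inhibitors lower polarization as less probe binds the enzyme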
SIAE confirm: human SIAE inhibitors, retest, confirmation, biochemical, fluorescence polarization, FP-Rh probe, triplicate; shares compounds with SIAE primary; SIAE FP-Rh activity-based probe; inhibition, % at 9.66 µM; 2,300 tested, 13% active; AID 1117263, 2014;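 active means mean inhibition of the replicates above the hit cutoff set in the primary screen, cut at about 17% in these data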;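 further: inhibitors lower polarization as more probe stays unbound to SIAE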
Large screens that a line does not name were inactive (follow-up assays come after a bar, where shown).

CNS(=O)(=O)c1ccc(NC(=O)C2c3ccccc3Oc3ccccc32)cc1	none
Cn1c(SCC(=O)N/N=C/c2ccccn2)nnc1-c1ccccc1	none
CC(=O)NC12CC3CC(C1)CC(C(=O)N1CCN(S(=O)(=O)c4ccccc4C#N)CC1)(C3)C2	SIAE primary 28 (no result: PME-1 primary, Fam108B counter) | SIAE confirm inactive
CN(CC(=O)Nc1ccccc1Cl)C(=O)CSc1nnc(N)s1	none
Oc1ccc(Nc2nc(-c3ccccc3O)nc3ccccc23)cc1	SIAE primary 26 (no result: PME-1 primary, Fam108B counter) | SIAE confirm inactive
O=C(Nc1cc(Cl)ccc1-n1cncn1)c1ccc(Br)o1	none
Cc1ccc(N(C)C(=O)c2ccc(CNc3c(N4CCC(C)CC4)c(=O)c3=O)cc2)cc1	SIAE primary 20 | SIAE confirm inactive
CCOC(=O)c1sc(Nc2nc3cc4c(cc3s2)OCO4)cc1C	PME-1 primary 61, SIAE primary 19 | SIAE confirm inactive
C[C@H](CO)N1C[C@H](C)[C@@H](CN(C)S(=O)(=O)c2ccc(F)cc2)Oc2ccc(NC(=O)Nc3ccc4c(c3)OCO4)cc2C1=O	SIAE primary 22 (no result: PME-1 primary, Fam108B counter) | SIAE confirm inactive
Cn1c(NCc2ccc3occc3c2)nc2cc(-c3cccc(C(F)(F)F)c3)sc2c1=O	none (no result: PME-1 primary, HTRA1 inh, Fam108B counter)
Cc1cccc(CC(=O)NCC2CCCCC2)c1	none (no result: mABHD4 FP, TCR-CD3 inh, SIAE primary)
O=C(Oc1cccc2c(O)cccc12)c1ccco1	SIAE primary 18 (no result: PME-1 primary, Fam108B counter) | SIAE confirm inactive
Cc1ccc(NC(=O)Cn2c(CCC(=O)O)ccc2-c2cccs2)cc1Cl	SIAE primary 126 | SIAE confirm inactive
CC(C)C(=O)NNC(=O)c1c(O)c2ccccc2[nH]c1=O	none
CC(=O)N/C(=C\c1ccccc1)C(=O)OCC(=O)Nc1ccc(C)c(S(=O)(=O)N(C)C)c1	SIAE primary 21 (no result: PME-1 primary, Fam108B counter) | SIAE confirm inactive
CC(C)(C)OC(=O)N1CCN(C(=O)Nc2ccc3c(c2)OCCO3)CC1	SIAE primary 18 | SIAE confirm inactive
O=C(O)CCC(=O)Nc1nc(-c2ccccc2)cs1	SIAE primary 19 | SIAE confirm inactive
O=C(NCCCN1CCOCC1)c1cc(-c2cccs2)on1	SIAE primary 21 | SIAE confirm inactive
CN(C)S(=O)(=O)c1ccc2nc(COCc3nc4ccc(S(=O)(=O)N(C)C)cc4[nH]3)[nH]c2c1	none (no result: TCR-CD3 inh, PME-1 primary, HTRA1 inh, Fam108B counter)
Cc1c(C2(O)CCCCC2)[nH]c2ccc(C#N)cc12	SIAE primary 18 (no result: PME-1 primary, Fam108B counter) | SIAE confirm inactive
CCc1ccc(CNC(=O)CCS(=O)(=O)Cc2ccccc2F)cc1	SIAE primary 20 | SIAE confirm inactive
COCCCNC(=O)C[C@H]1C[C@@]2(C(=O)OC)C(=C[C@H](COCc3ccccc3)O[C@@H]2C)N(Cc2ccc3c(c2)OCO3)C1=O	SIAE primary 29 (no result: PME-1 primary, HTRA1 inh, Fam108B counter) | SIAE confirm inactive
O=C(c1ccccc1)c1ccncc1	SIAE primary 28 | SIAE confirm inactive
Cc1cccc(NC(=O)[C@H]2CC(=O)O[C@@H]2c2ccccc2)c1C	none (no result: TCR-CD3 inh, PME-1 primary, HTRA1 inh, Fam108B counter)
O=C(COC(=O)c1ccc(CSc2ccc(Cl)cc2)cc1)Nc1ccccc1	SIAE primary 20 | SIAE confirm inactive
C=CCN1CCN(Cc2cnc(Cl)s2)CC1	none
Cc1sc(N/N=C/c2ccco2)nc1-c1ccccc1	none
O=Nc1c(O)[nH]c2ccc(Cl)cc12	SIAE primary 28 | SIAE confirm 25
COc1ccccc1CCNC(=O)c1c(N)[nH]c(C(=O)c2ccccc2)c1-c1ccc(Br)cc1	SIAE primary 18 (no result: PME-1 primary, HTRA1 inh, Fam108B counter) | SIAE confirm inactive
OC1C2COC(O2)C2OC(c3ccccc3)OC12 (configuration not stated)	none (no result: PME-1 primary, HTRA1 inh, Fam108B counter)
C[C@H](O)[C@@H]1CN2CCc3ccc(N4CCOCC4)cc3[C@@H]2C[C@@H]1N(C)C(=O)c1cccc(Cl)c1	none (no result: TCR-CD3 inh, PME-1 primary, HTRA1 inh, Fam108B counter)
CC(C)[C@@H]1Cc2[nH][nH]c(=O)c2[C@H](C(C)C)O1	none (no result: PME-1 primary, HTRA1 inh, Fam108B counter)
COCCCNC(=O)/C(C#N)=C/c1ccc(F)cc1	SIAE primary 33 | SIAE confirm inactive
CSc1ccc(/C=C/C(=O)c2ccc(NC(=O)C(C)C)cc2)cc1	none
NNC(=O)c1ccc(Cn2cccn2)o1	SIAE primary 21 | SIAE confirm inactive
CCOC(=O)c1c(C)[nH]c(C(=O)N(C)Cc2cccc(OC)c2OC)c1C	none
COC(=O)c1cc2c(c3c4cc(F)ccc4n(S(=O)(=O)c4ccc(C)cc4)c13)C(=O)N(Cc1ccc(N(C)C)cc1)C2	none (no result: PME-1 primary, HTRA1 inh, Fam108B counter)
Cc1ccc(S(=O)(=O)N2CCC(C(=O)NCCCN3CCOCC3)CC2)cc1C	SIAE primary 18 | SIAE confirm inactive
CC(=O)Nc1nnc(SCC(=O)NC(C)(C)C)s1	SIAE primary 21 | SIAE confirm inactive
COC(=O)c1cc2c(c3c4cc(F)ccc4n(S(=O)(=O)c4cccc(C)c4)c13)C(=O)N(Cc1ccc(C(F)(F)F)cc1)C2	none (no result: PME-1 primary, HTRA1 inh, Fam108B counter)
Cc1ccc(-c2cnc3n2CCCCC3)cc1	none
O=C(COC(=O)c1cc(Cl)ccc1O)NCCC1=CCCCC1	SIAE primary 17 | SIAE confirm inactive
COc1ccc(-c2csc(C)n2)cc1	none
O=Cc1cc([N+](=O)[O-])ccc1N1CCN(Cc2ccc3c(c2)OCO3)CC1	none
COc1ccc(C(=O)NCc2ccc3c(c2)cc(C)n3C)cc1	none
Cc1ccc(NC(=O)c2ccc(NCC3CCCO3)c([N+](=O)[O-])c2)cc1Cl (configuration not stated)	SIAE primary 72 | SIAE confirm inactive
C[C@H]1CN(c2ccccc2)C(=O)[C@@H]1CC(=O)Nc1ccc(Br)cc1	none (no result: PME-1 primary, Fam108B counter)
Cc1cc([N+](=O)[O-])nn1Cc1ccc(C(=O)N/N=C/c2ccc(O)cc2O)cc1	SIAE primary 19 | SIAE confirm inactive
CC1=NN(c2ccccc2)C(=O)C1	none
C[C@H](NC(=O)C[C@@H]1C[C@@H]2c3cc(NC(=O)C4CCC4)ccc3O[C@@H]2[C@@H](CO)O1)c1ccccc1	none (no result: PME-1 primary, HTRA1 inh, Fam108B counter)

From PubChem BioAssay
